Source: PMC9742164 (ChemMedChem, 2022)
In brackets after ≈: the same amount, converted by molar mass.

Columns and labels:
E. coli DNA gyrase [1] = biological target: T1, E. coli DNA gyrase (Escherichia coli, UniProt P0AES6); assay: Gel-based DNA gyrase supercoiling inhibition assay; type: biochemical; settings: for Inhibition of E. coli DNA gyrase: polyphenol screen, in words; for IC50: supercoiling
S. aureus ATCC 14775 = assay: MIC broth microdilution; type: cell-based
MRSA ATCC 33591 = assay: MIC broth microdilution; type: cell-based, methicillin-resistant Staphylococcus aureus
B. subtilis ATCC 6633 = assay: MIC broth microdilution; type: cell-based
E. coli ATCC 25922 = assay: MIC broth microdilution; type: cell-based
E. coli imp BAS3023 = type: cell-based; settings: E. coli imp BAS3023 (imp4213 permeability mutation)
E. coli DNA gyrase [2] = biological target: T1, E. coli DNA gyrase; assay: SDFQ-based DNA gyrase supercoiling inhibition assay; type: biochemical
[3] = biological target: T2, E. coli DNA topoisomerase IV (Escherichia coli, UniProt P20083); assay: Gel-based DNA relaxation assay by topoisomerase IV; type: biochemical; settings: for IC50: IC50 against E. coli topoisomerase IV, relaxation; for Inhibition of E. coli DNA topoisomerase IV: in words
[4] = biological target: T2, E. coli DNA topoisomerase IV; assay: SDFQ-based DNA relaxation assay by topoisomerase IV; type: biochemical
[5] = biological target: T2, E. coli DNA topoisomerase IV; assay: DNA decatenation assay by topoisomerase IV; type: biochemical
E. coli DNA gyrase [6] = biological target: T1, E. coli DNA gyrase; assay: DNA gyrase ATPase linked assay; type: biochemical
Method in brief: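 Pyruvate kinase/lactate dehydrogenase-coupled NADH assay at 37°C. Buffer: 10 mM Tris-HCl pH 7.5, 0.2 mM EDTA, 1 mM MgCl2, 1 mM DTT, 2% glycerol. Mix: 50 nM gyrase or GyrB, 200 ng relaxed pAB1, 0.8 mM phosphoenolpyruvate, 1.2 U PK, 1.7 U LDH, 0.4 mM NADH. After 5 min preincubation, 2 mM ATP started the reaction, read at A340. Double-reciprocal plot with or without test compound at 500 nM; single-point at 100 μM.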

[7] = biological target: T2, E. coli DNA topoisomerase IV; assay: Topoisomerase IV ATPase linked assay; type: biochemical; settings: in words; 100 μM (Figure 4e)
Method in brief: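 Topoisomerase IV ATP hydrolysis was coupled to NADH oxidation via pyruvate kinase/lactate dehydrogenase, read at 340 nm, 37°C. Buffer: 10 mM Tris-HCl pH 7.5, 0.2 mM EDTA, 1 mM MgCl2, 1 mM DTT, 2% glycerol. Mix: relaxed pAB1, 0.8 mM phosphoenolpyruvate, 0.4 mM NADH. After 5 min preincubation, 2 mM ATP was added. Test compounds at 100 μM.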

[8] = biological target: E. coli DNA topoisomerase I (Escherichia coli, UniProt P06612); assay: DNA relaxation assay by E. coli DNA topoisomerase I; type: biochemical; settings: at 100 μM
[9] = biological target: T3, human DNA topoisomerase I (Homo sapiens, UniProt P11387); assay: DNA relaxation assay by human DNA topoisomerase I; type: biochemical; settings: at 100 μM
T3 sequence (P11387 1-765): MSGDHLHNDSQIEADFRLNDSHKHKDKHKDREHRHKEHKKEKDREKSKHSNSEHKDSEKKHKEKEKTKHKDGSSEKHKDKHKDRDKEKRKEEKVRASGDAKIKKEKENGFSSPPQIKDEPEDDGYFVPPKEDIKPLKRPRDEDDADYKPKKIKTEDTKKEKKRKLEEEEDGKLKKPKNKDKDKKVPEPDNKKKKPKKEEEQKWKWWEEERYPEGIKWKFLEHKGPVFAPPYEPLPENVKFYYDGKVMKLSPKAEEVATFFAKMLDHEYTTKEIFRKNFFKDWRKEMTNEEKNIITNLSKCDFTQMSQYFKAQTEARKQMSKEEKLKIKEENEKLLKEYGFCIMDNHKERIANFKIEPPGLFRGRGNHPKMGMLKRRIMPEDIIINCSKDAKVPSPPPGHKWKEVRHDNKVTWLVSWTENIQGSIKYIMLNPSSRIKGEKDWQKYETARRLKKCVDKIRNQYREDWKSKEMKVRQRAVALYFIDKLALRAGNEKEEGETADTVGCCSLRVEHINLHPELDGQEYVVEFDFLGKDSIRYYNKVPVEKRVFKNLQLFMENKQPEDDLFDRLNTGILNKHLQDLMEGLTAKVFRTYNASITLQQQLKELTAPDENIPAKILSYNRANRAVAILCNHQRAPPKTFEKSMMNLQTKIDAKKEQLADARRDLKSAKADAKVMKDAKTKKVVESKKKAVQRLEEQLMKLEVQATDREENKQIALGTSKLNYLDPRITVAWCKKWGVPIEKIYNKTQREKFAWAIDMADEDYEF

[10] = biological target: human DNA topoisomerase IIα (Homo sapiens, UniProt P11388); assay: DNA relaxation assay by human DNA topoisomerase IIα; type: biochemical; settings: at 100 μM
E. coli DNA gyrase [11] = biological target: T1, E. coli DNA gyrase; assay: DNA gyrase-mediated DNA cleavage assay; type: biochemical; settings: up to 200 μM digallic acid
Method in brief: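 Plasmid pBR322 (250 ng) and 20 nM E. coli gyrase were incubated in gyrase buffer with test compound (0–200 μM) at 37°C for 15 min. Then 0.2% SDS and 0.1 mg/mL proteinase K were added to trap cleavage complexes, with 30 min more at 37°C. […] Products ran on 1% agarose containing 0.5 μg/mL ethidium bromide.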

[12] = IC50 against E. coli DNA gyrase, Gel-based
[13] = Staphylococcus aureus, ATCC14775
[14] = Staphylococcus aureus, ATCC33591|MRSA

T2 sequence (P20083 whole entry): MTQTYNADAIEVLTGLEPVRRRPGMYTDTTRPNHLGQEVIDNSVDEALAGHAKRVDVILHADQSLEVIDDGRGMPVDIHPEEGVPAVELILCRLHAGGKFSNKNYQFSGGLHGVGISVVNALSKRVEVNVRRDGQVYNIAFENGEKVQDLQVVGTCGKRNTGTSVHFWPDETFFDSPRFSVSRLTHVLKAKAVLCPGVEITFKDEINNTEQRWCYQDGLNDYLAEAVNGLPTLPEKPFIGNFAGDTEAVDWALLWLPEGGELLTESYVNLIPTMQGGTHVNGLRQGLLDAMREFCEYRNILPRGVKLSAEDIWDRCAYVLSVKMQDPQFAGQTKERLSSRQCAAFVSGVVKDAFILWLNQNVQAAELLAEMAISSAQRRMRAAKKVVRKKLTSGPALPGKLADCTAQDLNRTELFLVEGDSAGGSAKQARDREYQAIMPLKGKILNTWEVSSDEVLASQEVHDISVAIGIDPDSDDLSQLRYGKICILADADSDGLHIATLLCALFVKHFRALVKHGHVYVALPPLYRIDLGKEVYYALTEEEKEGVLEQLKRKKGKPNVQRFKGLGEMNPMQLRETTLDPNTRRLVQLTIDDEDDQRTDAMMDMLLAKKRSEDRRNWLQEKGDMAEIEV
T2 sequence (P0AFI2 whole entry, further chain): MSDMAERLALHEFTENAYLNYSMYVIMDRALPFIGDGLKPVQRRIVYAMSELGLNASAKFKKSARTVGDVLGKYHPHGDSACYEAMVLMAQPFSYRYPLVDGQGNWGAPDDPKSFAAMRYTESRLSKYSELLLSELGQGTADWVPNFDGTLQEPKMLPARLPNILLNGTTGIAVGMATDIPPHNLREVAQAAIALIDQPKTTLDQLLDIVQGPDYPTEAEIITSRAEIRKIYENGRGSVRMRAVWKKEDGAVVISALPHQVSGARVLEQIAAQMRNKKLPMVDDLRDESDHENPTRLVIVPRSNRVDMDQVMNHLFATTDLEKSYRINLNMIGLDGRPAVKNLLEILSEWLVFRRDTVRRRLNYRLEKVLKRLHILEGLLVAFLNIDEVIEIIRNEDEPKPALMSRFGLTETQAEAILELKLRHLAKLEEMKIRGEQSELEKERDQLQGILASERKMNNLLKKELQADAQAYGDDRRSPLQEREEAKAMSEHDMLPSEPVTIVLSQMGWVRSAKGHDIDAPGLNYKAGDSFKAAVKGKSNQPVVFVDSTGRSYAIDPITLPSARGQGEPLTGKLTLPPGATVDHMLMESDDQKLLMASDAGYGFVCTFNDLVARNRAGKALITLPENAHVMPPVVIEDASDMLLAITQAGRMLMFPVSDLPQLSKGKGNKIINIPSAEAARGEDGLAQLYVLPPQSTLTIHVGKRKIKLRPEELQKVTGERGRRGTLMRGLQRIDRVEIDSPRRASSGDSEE
Chain of E. coli DNA topoisomerase I (P06612 whole entry): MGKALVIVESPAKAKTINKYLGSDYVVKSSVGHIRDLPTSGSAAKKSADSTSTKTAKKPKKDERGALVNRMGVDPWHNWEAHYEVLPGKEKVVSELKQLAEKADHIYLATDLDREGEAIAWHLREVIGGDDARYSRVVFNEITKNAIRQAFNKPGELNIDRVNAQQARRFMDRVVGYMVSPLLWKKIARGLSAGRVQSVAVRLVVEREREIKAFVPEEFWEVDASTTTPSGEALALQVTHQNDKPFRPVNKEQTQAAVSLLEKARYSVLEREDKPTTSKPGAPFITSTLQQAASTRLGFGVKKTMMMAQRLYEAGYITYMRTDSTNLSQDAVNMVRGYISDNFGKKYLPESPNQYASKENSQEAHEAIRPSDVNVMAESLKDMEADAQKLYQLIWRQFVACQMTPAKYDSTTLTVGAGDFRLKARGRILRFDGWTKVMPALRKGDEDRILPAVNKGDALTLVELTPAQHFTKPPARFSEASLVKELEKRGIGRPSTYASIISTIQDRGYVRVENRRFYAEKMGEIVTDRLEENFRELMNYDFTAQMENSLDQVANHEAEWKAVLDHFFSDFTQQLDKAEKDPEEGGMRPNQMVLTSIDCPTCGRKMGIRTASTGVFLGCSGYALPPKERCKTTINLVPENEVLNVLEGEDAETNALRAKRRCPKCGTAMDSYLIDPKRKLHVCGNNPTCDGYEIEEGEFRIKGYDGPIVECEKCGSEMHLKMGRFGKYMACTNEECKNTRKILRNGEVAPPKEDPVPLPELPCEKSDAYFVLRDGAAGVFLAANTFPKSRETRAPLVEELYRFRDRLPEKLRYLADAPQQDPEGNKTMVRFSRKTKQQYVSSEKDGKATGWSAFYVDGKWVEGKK
Chain of human DNA topoisomerase IIα (P11388 whole entry): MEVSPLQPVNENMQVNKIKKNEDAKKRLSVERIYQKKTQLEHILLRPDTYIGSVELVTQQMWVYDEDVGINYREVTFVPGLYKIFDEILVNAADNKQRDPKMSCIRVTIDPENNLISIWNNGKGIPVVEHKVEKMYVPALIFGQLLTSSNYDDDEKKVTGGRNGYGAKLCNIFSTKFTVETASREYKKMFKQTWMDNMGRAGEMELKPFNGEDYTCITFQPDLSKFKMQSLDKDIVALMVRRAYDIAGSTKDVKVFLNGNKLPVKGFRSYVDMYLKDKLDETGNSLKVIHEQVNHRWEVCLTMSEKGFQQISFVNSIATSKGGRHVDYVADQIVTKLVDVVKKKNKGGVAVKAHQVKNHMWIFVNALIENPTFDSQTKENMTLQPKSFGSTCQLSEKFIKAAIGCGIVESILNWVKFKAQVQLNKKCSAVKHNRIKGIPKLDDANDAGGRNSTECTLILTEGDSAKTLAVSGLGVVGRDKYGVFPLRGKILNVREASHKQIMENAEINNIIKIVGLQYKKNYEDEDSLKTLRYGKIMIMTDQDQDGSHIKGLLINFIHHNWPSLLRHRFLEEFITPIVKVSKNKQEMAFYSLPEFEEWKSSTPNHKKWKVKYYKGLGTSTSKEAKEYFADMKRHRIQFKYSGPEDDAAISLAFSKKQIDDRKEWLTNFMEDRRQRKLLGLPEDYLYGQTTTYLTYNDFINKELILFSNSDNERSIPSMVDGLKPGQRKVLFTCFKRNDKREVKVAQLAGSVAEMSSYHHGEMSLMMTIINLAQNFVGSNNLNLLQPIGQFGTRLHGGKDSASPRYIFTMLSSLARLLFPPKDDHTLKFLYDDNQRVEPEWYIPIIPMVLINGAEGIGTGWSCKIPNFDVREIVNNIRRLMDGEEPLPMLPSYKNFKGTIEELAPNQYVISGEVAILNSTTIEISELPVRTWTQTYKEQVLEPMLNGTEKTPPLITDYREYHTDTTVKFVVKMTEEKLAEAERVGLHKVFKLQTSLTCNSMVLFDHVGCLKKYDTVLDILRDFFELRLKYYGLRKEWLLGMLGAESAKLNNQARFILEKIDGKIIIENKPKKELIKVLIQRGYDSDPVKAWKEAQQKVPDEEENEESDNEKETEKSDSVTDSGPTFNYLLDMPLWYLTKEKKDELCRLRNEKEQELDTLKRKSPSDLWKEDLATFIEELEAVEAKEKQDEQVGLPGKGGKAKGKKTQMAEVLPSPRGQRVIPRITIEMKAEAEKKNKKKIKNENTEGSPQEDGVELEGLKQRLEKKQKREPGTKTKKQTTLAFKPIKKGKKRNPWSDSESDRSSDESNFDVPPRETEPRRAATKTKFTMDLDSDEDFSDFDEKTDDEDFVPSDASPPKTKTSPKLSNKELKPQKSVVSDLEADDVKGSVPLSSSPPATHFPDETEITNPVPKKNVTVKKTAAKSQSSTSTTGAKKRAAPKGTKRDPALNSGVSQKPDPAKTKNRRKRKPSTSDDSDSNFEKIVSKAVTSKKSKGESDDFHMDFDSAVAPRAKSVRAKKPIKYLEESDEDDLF

Row | Compound | IC50 (E. coli DNA gyrase [1]; [12]) [µM] | IC50 (E. coli DNA gyrase [2]) [µM] | IC50 ([3]; Gel-based) [µM] | IC50 [4] [µM] | MIC (S. aureus ATCC 14775; [13]) [µM] | MIC (MRSA ATCC 33591; [14]) [µM] | MIC (E. coli ATCC 25922; Escherichia coli, ATCC25922) [µM] | also measured
1 | O=C(/C=C/c1ccc(O)c(O)c1)O[C@@H]1CC(O)(C(=O)O)C[C@@H](OC(=O)/C=C/c2ccc(O)c(O)c2)C1O (stereo partly drawn) [3,5-dicaffeoylquinic acid, reference compound] | – | – | – | – | – | – | – | Inhibition of E. coli DNA gyrase (E. coli DNA gyrase [1]): strongly inhibit
2 | O=C(Oc1ccc(-c2ccccc2)cc1)c1cc(O)c(O)c(O)c1 [Biphenyl gallate, biphenyl gallate] | – | – | – | – | – | – | – | MIC (S. aureus ATCC 14775; S. aureus ATCC 14775): 50 µM (≈ 16.1 µg/mL); MIC (MRSA ATCC 33591; MRSA ATCC 33591): 50 µM (≈ 16.1 µg/mL); MIC (B. subtilis ATCC 6633): 50 to 100 µM; MIC (E. coli ATCC 25922; E. coli ATCC 25922): >200 µM; MIC (E. coli imp BAS3023): 200 µM (≈ 64.5 µg/mL)
3 | CCCCOC(=O)c1cc(O)c(O)c(O)c1 [Butyl gallate, butyl gallate] | > 100 | > 100 | > 100 | > 100 | > 200 | > 200 | > 200 | –
4 | O=C(O)c1cc(O)c(O)c(OC(=O)c2cc(O)c(O)c(O)c2)c1 [Digallic acid, digallic acid] | 2 | 1.9 | 8 | 7.3 | 200 (≈ 64.4 µg/mL) | 200 (≈ 64.4 µg/mL) | > 200 | IC50 (E. coli DNA gyrase [1]; IC50 against E. coli DNA gyrase, gel (Figure 1)): ~2 µM; IC50 [3]: ~8 µM; IC50 [5]: ~4 µM; Ki (E. coli DNA gyrase [6]): 0.347 µM; Vmax of gyrase ATPase (E. coli DNA gyrase [6]; in the presence of 500 nM of digallic acid, without inhibitor 16.3 ± 2.5 nM/s): 17.8 ± 5.0 nM/s; Inhibition of ATPase activities of E. coli DNA gyrase (E. coli DNA gyrase [6]; in words, 100 μM (Figure 3d)): greatly inhibit; Inhibition of ATPase activities of bacterial DNA topoisomerase IV [7]: inhibit; Inhibition of E. coli DNA topoisomerase I [8]: do not inhibit; Inhibition of human DNA topoisomerase I [9]: do not inhibit; Inhibition of human DNA topoisomerase IIα [10]: do not inhibit; Gyrase poisoning (gyrase-mediated DNA cleavage) (E. coli DNA gyrase [11]): not bacterial DNA gyrase poisons
5 | CCCCCCCCCCCCOC(=O)c1cc(O)c(O)c(O)c1 [Dodecyl gallate, dodecyl gallate] | 15 | 13.8 | 50 | 36.9 | 200 (≈ 67.7 µg/mL) | 200 (≈ 67.7 µg/mL) | > 200 | Inhibition of E. coli DNA topoisomerase IV [3]: strongly inhibit
6 | O=C(O[C@@H]1Cc2c(O)cc(O)cc2O[C@@H]1c1cc(O)c(O)c(O)c1)c1cc(O)c(O)c(O)c1 [EGCG, epigallocatechin gallate, reference compound] | – | – | – | – | – | – | – | Inhibition of E. coli DNA gyrase (E. coli DNA gyrase [1]): strongly inhibit
7 | O=C(O)c1cc(O)c(O)c(O)c1 [Gallic acid, gallic acid] | > 500 | – | > 500 | – | – | – | – | –
8 | CO[C@@H]1[C@@H](OC(N)=O)[C@@H](O)[C@H](Oc2ccc3c(O)c(NC(=O)c4ccc(O)c(CC=C(C)C)c4)c(=O)oc3c2C)OC1(C)C [Novobiocin, novobiocin, reference compound] | – | – | – | – | < 6.25 | < 6.25 | 158 (≈ 96.5 µg/mL) | –
9 | CCCCCCCCOC(=O)c1cc(O)c(O)c(O)c1 [Octyl gallate, octyl gallate] | 50 | 26 | 50 | 41.2 | 200 (≈ 56.5 µg/mL) | 100 (≈ 28.2 µg/mL) | > 200 | Inhibition of E. coli DNA topoisomerase IV [3]: strongly inhibit
10 | O=C(Oc1ccccc1)c1cc(O)c(O)c(O)c1 [Phenyl gallate, phenyl gallate] | – | – | – | – | – | – | – | IC50 (E. coli DNA gyrase [1]; read-out: IC50 against E. coli DNA gyrase, Gel-based, gel-based): > 100 µM; IC50 (E. coli DNA gyrase [2]; read-out: IC50 against E. coli DNA gyrase, SDFQ, supercoiling, SDFQ): > 100 µM; IC50 ([4]; read-out: IC50 against E. coli topoisomerase IV, SDFQ, relaxation, SDFQ): > 100 µM; MIC (S. aureus ATCC 14775; S. aureus ATCC 14775): 200 µM (≈ 49.2 µg/mL); MIC (MRSA ATCC 33591; MRSA ATCC 33591): 200 µM (≈ 49.2 µg/mL); MIC (B. subtilis ATCC 6633): >200 µM; MIC (E. coli ATCC 25922; E. coli ATCC 25922): >200 µM; MIC (E. coli imp BAS3023): >200 µM
11 | O=c1oc2c(O)c(O)cc3c(=O)oc4c(O)c(O)cc1c4c23 [ellagic acid, reference compound] | – | – | – | – | – | – | – | Inhibition of E. coli DNA gyrase (E. coli DNA gyrase [1]): strongly inhibit
12 | tannic acid | – | – | – | – | – | – | – | IC50 (E. coli DNA gyrase [1]; read-out: IC50 against E. coli DNA gyrase, gel (Figure 1)): 1 µM
